Laboratory results from PMC4734651 (MedChemComm, 2014).

Each compound was assayed against TrkA (Homo sapiens, UniProt P04629) (assay: TrkA biochemical screening assay). Details: 39 compared with 26.
Method in brief: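 5FAM-tagged TrkA peptide (1.5 μM final) and ATP (190 μM final) then added. Run to 10–20% conversion in no-inhibitor wells; no-enzyme blanks. Product/substrate peaks separated on chip; percent inhibition calculated.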

Chain of TrkA (P04629 33-796): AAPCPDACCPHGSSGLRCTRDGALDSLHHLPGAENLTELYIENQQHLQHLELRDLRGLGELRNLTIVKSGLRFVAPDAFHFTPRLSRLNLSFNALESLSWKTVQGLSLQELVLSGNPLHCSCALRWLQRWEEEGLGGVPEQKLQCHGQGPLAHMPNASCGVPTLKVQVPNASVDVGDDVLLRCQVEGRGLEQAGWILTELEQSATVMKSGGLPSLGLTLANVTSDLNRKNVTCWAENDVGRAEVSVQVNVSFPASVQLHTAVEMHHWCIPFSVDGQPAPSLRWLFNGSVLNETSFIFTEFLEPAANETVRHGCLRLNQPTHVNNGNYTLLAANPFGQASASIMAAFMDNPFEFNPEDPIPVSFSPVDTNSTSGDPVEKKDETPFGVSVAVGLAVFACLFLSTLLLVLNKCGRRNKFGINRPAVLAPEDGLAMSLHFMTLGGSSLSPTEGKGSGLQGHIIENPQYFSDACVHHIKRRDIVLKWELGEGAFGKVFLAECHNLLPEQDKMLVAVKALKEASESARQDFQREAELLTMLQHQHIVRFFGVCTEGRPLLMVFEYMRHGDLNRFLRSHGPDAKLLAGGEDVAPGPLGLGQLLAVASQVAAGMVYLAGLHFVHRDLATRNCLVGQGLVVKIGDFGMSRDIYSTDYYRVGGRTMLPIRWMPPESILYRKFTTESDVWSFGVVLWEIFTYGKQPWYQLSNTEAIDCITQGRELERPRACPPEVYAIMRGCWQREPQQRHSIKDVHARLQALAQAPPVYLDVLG

increase in TrkA inhibition in comparison to 26 | Compound
~ 5 fold | Cn1cc(-c2cncc(-c3ccc(NC(=O)Nc4cc(C(C)(C)C)on4)cc3)n2)cn1 [Compound 39]

Same assay, conditions: chlorine at A-region derivatized, compared with 1a

Compound | TrkA affinity increase relative to compound 1a [times]
COc1ccc(-c2cncc(Oc3cccc(NC(=O)Nc4cc(C(C)(C)C)on4)c3)n2)cc1 [Compound 9] | > 1000
CC(C)(C)c1cc(NC(=O)Nc2cccc(Oc3cncc(-c4ccc(S(C)(=O)=O)cc4)n3)c2)no1 [Compound 20] | > 1000

Results, then the compound that gave them:

TrkA affinity increase relative to compound 1a [times] | Compound
> 1000 | CC(C)(C)c1cc(NC(=O)Nc2cccc(Oc3cncc(-c4ccsc4)n3)c2)no1 [Compound 15]
> 1000 | Cn1cc(-c2cncc(Oc3cccc(NC(=O)Nc4cc(C(C)(C)C)on4)c3)n2)cn1 [Compound 26]
> 1000 | CC(C)(C)c1cc(NC(=O)Nc2cccc(Oc3cncc(-c4ccc(F)cc4)n3)c2)no1 [Compound 36]

Same assay, conditions: qualitative statement

TrkA activity (in words) | Compound
not strongly active | CC(C)(C)c1cc(NC(=O)Nc2cccc(Oc3cncc(Cl)n3)c2)no1 [Compound 1a]
relatively inactive | CC(C)(C)c1ccc(NC(=O)Nc2cccc(Oc3cncc(-c4ccsc4)n3)c2)cc1 [Compound 13]
relatively inactive | CC(C)(C)c1cc(NC(=O)Nc2cccc(Oc3cncc(-c4ccsc4)n3)c2)on1 [Compound 14]
relatively inactive | Cn1nc(C(C)(C)C)cc1NC(=O)Nc1cccc(Oc2cncc(-c3ccsc3)n2)c1 [Compound 16]

Compound | TrkA activity (in words)
Cn1cc(-c2cncc(-c3ccc(NC(=O)Nc4cc(C(C)(C)C)on4)cc3)n2)cn1 [Compound 39] | far more potent than their ether linked counterparts
Cn1cc(-c2cncc(-c3ccc(NC(=O)Nc4cc(C(C)(C)C)nn4C)cc3)n2)cn1 [Compound 40] | far more potent than their ether linked counterparts

Same assay, conditions: read-out: %TrkA inhibition, 20 μM

inhibition at 20 µM [%] | Compound
41.4 ± 3.3 | CC(C)(C)c1cc(NC(=O)Nc2ccc(-c3cncc(Cl)n3)cc2)no1 [Compound 38]
96.1 ± 2.3 | Cn1cc(-c2cncc(-c3ccc(NC(=O)Nc4cc(C(C)(C)C)on4)cc3)n2)cn1 [Compound 39]
